The source of these data is ChEMBL document CHEMBL3352366, “Synthesis and biological evaluation of 2,3-dihydroimidazo[1,2-a]benzimidazole derivatives against Leishmania donovani and Trypanosoma cruzi” (Eur J Med Chem, 2014).

A short description of data set [1]: Selectivity index, ratio of IC50 for human THP1 cells to IC50 for intracellular amastigote stage of Leishmania donovani MHOM/ET/67/HU3. The format is toxicity, cell-based, THP-1. The following applies: read-out: Selectivity Index. The essentials:
(§1)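 Host THP-1 cytotoxicity was taken from the same intracellular amastigote images (PMA-differentiated, infected, 3-day compound exposure) by counting cell numbers normalized to 1 % DMSO. CC₅₀ is the average of duplicates; SI was calculated from EC₅₀ and CC₅₀.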

Data set [2] concerns Leishmania donovani. The experiment in a line: Antileishmanial activity against extracellular promastigote stage of Leishmania donovani MHOM/ET/67/HU3 incubated for 28 hrs followed by additional 20 hrs incubation.
A short description of data set [3]: Cytotoxicity against human U2OS cells infected with intracellular Trypanosoma cruzi. In kind it is cell-based. In a few lines: (§2)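 U2OS cytotoxicity was measured in the same 48 h T. cruzi infection assay by counting host cell numbers in the DRAQ5-stained confocal images to give CC₅₀. SI was calculated from EC₅₀ and CC₅₀.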
The subject of data set [4] is Leishmania donovani. The experiment in a line: Antileishmanial activity against intracellular amastigote stage of Leishmania donovani MHOM/ET/67/HU3 infected in human THP1 cells after 3 days by confocal microscopy. In kind it is functional, organism-based. The settings on record: MHOM/ET/67/HU3, THP-1, 72 h.
Data set [5] in a line: Cytotoxicity against human THP1 cells infected with intracellular amastigote stage of Leishmania donovani MHOM/ET/67/HU3. In kind it is cell-based, THP-1. The essentials:
as §1

The next data set relates to Trypanosoma cruzi. The experiment in a line: Antitrypanosomal activity against intracellular Trypanosoma cruzi infected in human U2OS cells after 48 hrs by confocal microscopy. The format is functional, organism-based. In a few lines: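 T. cruzi tissue-culture trypomastigotes were raised in LLC-MK2 cells. U2OS cells and parasites were mixed, dispensed onto compound plates and incubated 48 h at 37 °C, 5 % CO₂. Cells were fixed with 4 % paraformaldehyde, DRAQ5-stained and imaged by confocal microscopy to count parasites and infection ratio. Controls: benznidazole 400 µM and 1 % DMSO. EC₅₀ derived from infection ratio normalized to the controls.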

A short description of data set [6]: Selectivity index, ratio of IC50 for human U2OS cells to IC50 for intracellular Trypanosoma cruzi. The format is toxicity, cell-based. The following applies: U2OS cells versus intracellular Trypanosoma cruzi, read-out: Selectivity Index. The essentials: as §2

Structures are written as SMILES. A value given as a limit tells only on which side of the number the result lay.

Regarding `FC(F)(F)c1ccc(-c2ccc(CN3C4=NCCN4c4ccccc43)cc2)cc1`, the selectivity ratio in data set [1] turned out to be 2.91. The EC50 in the data set with Leishmania donovani [2] is 3.11 µM; in the data set on Leishmania donovani [4], 10.3 µM; in the data set on Trypanosoma cruzi, greater than 50 µM. In addition, the CC50 in data set [3] was greater than 50 µM; in data set [5] it was 30 µM.
The compound `CS(=O)(=O)c1ccc(CN2C3=NCCN3c3ccccc32)cc1` yielded a half-maximal effective concentration (EC50) in the data set with Leishmania donovani [4] greater than 50 µM. The compound further came in with a half-maximal cytotoxic concentration (CC50) in data set [5] greater than 50 µM.
Turning to `Clc1ccc(-c2ccc(CN3C4=NCCN4c4ccccc43)cc2)cc1`, the selectivity ratio in data set [6] came to 1.7; in data set [1] it was 1.46. The values for the 50% cytotoxic concentration (CC50) in data set [3] and in data set [5] were 9.36 µM and 20 µM, respectively. Also, the EC50 in the data set on Leishmania donovani [4] was found to be 13.7 µM; in the data set on Trypanosoma cruzi, 5.56 µM.
On to `Fc1ccc(-c2ccc(CN3C4=NCCN4c4ccccc43)cc2)cc1`, for which the selectivity ratio in data set [6] is greater than 5.62; in data set [1] it was 3.94. For the same compound, the concentration giving a half-maximal response (EC50) was found to be 1.49 µM with Leishmania donovani [2], 8.88 µM in the data set with Leishmania donovani [4] and 8.89 µM with Trypanosoma cruzi. The CC50 in data set [3] is greater than 50 µM; in data set [5] it was 35 µM.
On to `FC(F)(F)c1ccc(CN2C3=NCCN3c3ccccc32)cc1`, for which the selectivity ratio in data set [6] is greater than 3.75. In addition, the 50% cytotoxic concentration (CC50) in data set [3] and in data set [5] was greater than 50 µM throughout. For the same compound, the EC50 in the data set with Leishmania donovani [4] was greater than 50 µM; with Trypanosoma cruzi, 13.4 µM.
In the case of `Cc1cc2c(cc1C)N(Cc1ccc(C(C)(C)C)cc1)C1=NCCN12`, the cytotoxic concentration (CC50) in data set [3] and in data set [5] was greater than 50 µM throughout. In addition, the EC50 in the data set with Leishmania donovani [4] and in the data set on Trypanosoma cruzi was greater than 50 µM in each case.
Consider `CCc1ccc(CN2C3=NCCN3c3ccccc32)cc1`, for which the results for the selectivity ratio in data set [6] and in data set [1] were greater than 1.48 and greater than 1.19, respectively. For the same compound, the CC50 in data set [3] and in data set [5] was greater than 50 µM in each case. Further, the EC50 was 42 µM in the data set on Leishmania donovani [4] and 33.7 µM with Trypanosoma cruzi.
In the data set with Leishmania donovani [4], `c1ccc(CN2C3=NCCN3c3ccccc32)cc1` registered an EC50 greater than 50 µM. The cytotoxic concentration (CC50) in data set [5] was greater than 50 µM.
Turning to `c1ccc2c(c1)N1CCN=C1N2Cc1ccc(C2CCCCC2)cc1`, the values for the selectivity ratio in data set [6] and in data set [1] were 3.81 and 4.19, respectively. The figures for the EC50 with Leishmania donovani [2], with Leishmania donovani [4] and with Trypanosoma cruzi were 1.71 µM, 5.4 µM and 1.6 µM, respectively. In addition, the CC50 in data set [3] stood at 6.1 µM; in data set [5] it was 22.8 µM.
As to `Fc1ccc(CN2C3=NCCN3c3ccccc32)cc1`, the CC50 in data set [3] and in data set [5] was greater than 50 µM throughout. In addition, the EC50 with Leishmania donovani [4] and in the data set on Trypanosoma cruzi was greater than 50 µM throughout.
With `Cc1ccc(-c2ccc(CN3C4=NCCN4c4ccccc43)cc2)cc1`, the selectivity ratio was determined as 1.38 in data set [6] and 1.52 in data set [1]. Moreover, the EC50 was determined as 1.75 µM in the data set with Leishmania donovani [2], 17.8 µM with Leishmania donovani [4] and 7.45 µM in the data set on Trypanosoma cruzi. Further, the CC50 in data set [3] was found to be 10.3 µM; in data set [5], 27.1 µM.
As to `CC(C)(C)c1cccc(CN2C3=NCCN3c3ccccc32)c1`, the selectivity ratio in data set [6] was 2.77; in data set [1], greater than 2.21. Further, the EC50 amounted to 4.98 µM with Leishmania donovani [2], 22.6 µM in the data set with Leishmania donovani [4] and 12.5 µM in the data set with Trypanosoma cruzi. Moreover, the CC50 is 34.6 µM in data set [3] and greater than 50 µM in data set [5].
For the compound `CC(C)(C)c1ccc(CN2C3=NCCN3c3cc(Cl)ccc32)cc1`, the selectivity ratio in data set [1] is 1.71. Besides, the concentration for a half-maximal effect (EC50) was 2.22 µM in the data set with Leishmania donovani [2], 7.33 µM in the data set on Leishmania donovani [4] and 6.21 µM in the data set with Trypanosoma cruzi. Moreover, the CC50 in data set [3] turned out to be 44.6 µM; in data set [5], 12.5 µM.
As for `CC(C)(C)c1ccc(C(=O)CN2C3=NCCN3c3ccccc32)cc1`, the selectivity ratio is greater than 1.39 in data set [6] and greater than 1.27 in data set [1]. The CC50 in data set [3] and in data set [5] was greater than 50 µM in each case. The EC50 came to 39.4 µM in the data set with Leishmania donovani [4] and 36 µM in the data set on Trypanosoma cruzi.
In the case of `c1ccc(-c2ccc(CN3C4=NCCN4c4ccccc43)cc2)cc1`, the selectivity ratio is 8.95 in data set [6] and 7.5 in data set [1]. For the same compound, the results for the EC50 in the data set with Leishmania donovani [2], in the data set on Leishmania donovani [4] and with Trypanosoma cruzi were 1.48 µM, 5.29 µM and 2.1 µM, respectively. Besides, the CC50 in data set [3] came out at 18.8 µM; in data set [5] it was 39.7 µM.
For `Fc1ccc(F)c(-c2ccc(CN3C4=NCCN4c4ccccc43)cc2)c1`, the selectivity ratio in data set [6] was 2.14; in data set [1] it was greater than 1.54. In addition, the results for the EC50 in the data set with Leishmania donovani [2], with Leishmania donovani [4] and in the data set with Trypanosoma cruzi were 9.22 µM, 32.5 µM and 4.49 µM, respectively. The CC50 is 9.61 µM in data set [3] and greater than 50 µM in data set [5].
As to `FC(F)(F)Oc1ccc(-c2ccc(CN3C4=NCCN4c4ccccc43)cc2)cc1`, the selectivity ratio in data set [1] came to 2.11. Also, the values for the 50% effective concentration (EC50) with Leishmania donovani [2], in the data set with Leishmania donovani [4] and in the data set with Trypanosoma cruzi were 1.53 µM, 5.2 µM and greater than 50 µM, respectively. For the same compound, the CC50 was greater than 50 µM in data set [3] and 11 µM in data set [5].
For `CC(C)(C)c1ccc(CN2C3=NCCCN3c3ccccc32)cc1`, the figures for the selectivity ratio in data set [6] and in data set [1] were greater than 16.2 and greater than 3.98, respectively. The values for the EC50 in the data set on Leishmania donovani [2], with Leishmania donovani [4] and in the data set on Trypanosoma cruzi were 2.73 µM, 12.5 µM and 3.09 µM, respectively. The CC50 in data set [3] and in data set [5] was greater than 50 µM throughout.
Turning to `c1ccc(Oc2ccc(CN3C4=NCCN4c4ccccc43)cc2)cc1`, the selectivity ratio in data set [6] came to 0.52; in data set [1], 3.82. Also, the EC50 in the data set on Leishmania donovani [2] was 2.01 µM; with Leishmania donovani [4] it was 12.5 µM; in the data set on Trypanosoma cruzi, 38.7 µM. The CC50 is 20 µM in data set [3] and 48 µM in data set [5].
Turning to `Cc1cc(C)cc(CN2C3=NCCN3c3ccccc32)c1`, the CC50 in data set [3] and in data set [5] was greater than 50 µM each time. In addition, the EC50 in the data set with Leishmania donovani [4] and in the data set on Trypanosoma cruzi was greater than 50 µM each time.
For `CC(C)(C)c1ccc(CN2C3=NCCN3c3cc(F)ccc32)cc1`, the selectivity ratio in data set [6] was 6.07; in data set [1], greater than 3.57. Moreover, the EC50 with Leishmania donovani [2] turned out to be 1.26 µM; with Leishmania donovani [4] it was 14 µM; with Trypanosoma cruzi it was 8.24 µM. Besides, the CC50 in data set [3] is 50 µM; in data set [5] it was greater than 50 µM.
As for `c1ccc(CN2C3=NCCN3c3ccccc32)nc1`, the CC50 in data set [3] and in data set [5] was greater than 50 µM throughout. Also, the EC50 in the data set with Leishmania donovani [4] and in the data set with Trypanosoma cruzi was greater than 50 µM each time.
Take `CC(C)(C)c1ccc(OCCN2C3=NCCN3c3ccccc32)cc1`: the selectivity ratio in data set [6] turned out to be 4.36; in data set [1], 1.21. The CC50 was 37.9 µM in data set [3] and 33.1 µM in data set [5]. Besides, the results for the EC50 in the data set on Leishmania donovani [4] and in the data set on Trypanosoma cruzi were 27.4 µM and 8.7 µM, respectively.
For `FC(F)(F)Oc1ccc(CN2C3=NCCN3c3ccccc32)cc1`, in the data set with Leishmania donovani [4], the concentration giving a half-maximal response (EC50) was greater than 50 µM. Moreover, in data set [5], the CC50 is greater than 50 µM.
As to `CC(C)(C)c1ccc(CN2C3=NC(=O)CN3c3ccccc32)cc1`, the CC50 in data set [3] and in data set [5] was greater than 50 µM each time. For the same compound, the EC50 in the data set on Leishmania donovani [4] and in the data set on Trypanosoma cruzi was greater than 50 µM throughout.
For the compound `COc1ccc(-c2ccc(CN3C4=NCCN4c4ccccc43)cc2)cc1`, the selectivity ratio in data set [1] is 2.25. The half-maximal effective concentration (EC50) is 2.34 µM in the data set with Leishmania donovani [2], 10.2 µM with Leishmania donovani [4] and greater than 50 µM in the data set on Trypanosoma cruzi. The CC50 in data set [3] was greater than 50 µM; in data set [5] it was 23 µM.
Compound `N#Cc1ccc(CN2C3=NCCN3c3ccccc32)cc1` came in with an EC50 in the data set on Leishmania donovani [4] greater than 50 µM. The same compound yielded a CC50 in data set [5] greater than 50 µM.
